Tests used:
Assay type in all cases: cell-based
[1] = Displacement of [3H]spiperone from human cloned dopamine D2L receptor D3.32E mutant expressed in HEK293 cells
Procedure, shortened: (§1)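 Wild-type or mutant receptor cDNA transiently transfected into HEK-293 cells (CaHPO4 or TransIT-293), grown in MEM with 10% FBS at 37 °C, 5% CO2, harvested 48 h post-transfection. Membranes prepared by homogenization and spin at 50000g.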

[2] = Displacement of [3H]spiperone from human cloned dopamine D2L receptor V2.61F mutant expressed in HEK293 cells; procedure, shortened: as §1
[3] = Displacement of [3H]spiperone from human cloned dopamine D2L receptor L2.64F mutant expressed in HEK293 cells; procedure, shortened: as §1
[4] = Displacement of [3H]spiperone from human cloned dopamine D2L receptor FV3.28,3.29LM mutant expressed in HEK293 cells; procedure, shortened: as §1
[5] = Displacement of [3H]spiperone from human cloned dopamine D2L receptor V2.61F/FV3.28,3.29LM mutant expressed in HEK293 cells; procedure, shortened: as §1
[6] = Displacement of [3H]spiperone from human cloned dopamine D2L receptor H6.55A mutant expressed in HEK293 cells; procedure, shortened: as §1
[7] = Displacement of [3H]spiperone from human cloned dopamine D2L receptor H6.55F mutant expressed in HEK293 cells; procedure, shortened: as §1
D(4) dopamine receptor [8] = target: T1, D(4) dopamine receptor (Homo sapiens, UniProt P21917); assay: Displacement of [3H]spiperone from wild type human cloned dopamine D4 receptor expressed in HEK293 cells
T1 sequence (P21917 whole entry): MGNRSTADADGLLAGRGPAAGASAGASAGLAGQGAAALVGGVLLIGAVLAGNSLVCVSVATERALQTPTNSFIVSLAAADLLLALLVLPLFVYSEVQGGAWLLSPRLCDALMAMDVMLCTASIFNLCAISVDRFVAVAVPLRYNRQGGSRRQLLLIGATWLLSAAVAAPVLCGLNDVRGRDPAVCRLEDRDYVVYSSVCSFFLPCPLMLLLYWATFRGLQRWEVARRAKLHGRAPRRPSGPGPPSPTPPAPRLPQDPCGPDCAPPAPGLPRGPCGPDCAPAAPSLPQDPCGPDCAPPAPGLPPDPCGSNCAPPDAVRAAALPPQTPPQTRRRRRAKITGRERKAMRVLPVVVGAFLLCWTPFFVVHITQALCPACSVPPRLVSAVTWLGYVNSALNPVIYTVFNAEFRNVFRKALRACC

HEK293 [9] = assay: Selectivity ratio of Ki for human cloned dopamine D2L receptor D3.32E mutant to Ki for wild type human cloned dopamine D2L receptor expressed in HEK293 cells
Procedure, shortened: (§2)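 Wild-type or mutant receptor cDNA transiently transfected into HEK-293 cells, which were grown in MEM with 10% FBS at 37 °C and 5% CO2 and harvested 48 h after transfection. Membranes were homogenised and pelleted at 50000g. Competition against [3H]spiperone (0.1-0.7 nM final) used 20-200 μg/mL protein. Ki was derived from EC50, 2-18 independent experiments in triplicate. Ratios are mutant Ki over wild-type Ki.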

HEK293 [10] = assay: Selectivity ratio of Ki for human cloned dopamine D2L receptor V2.61F mutant to Ki for wild type human cloned dopamine D2L receptor expressed in HEK293 cells; procedure, shortened: as §2
HEK293 [11] = assay: Selectivity ratio of Ki for human cloned dopamine D2L receptor L2.64F mutant to Ki for wild type human cloned dopamine D2L receptor expressed in HEK293 cells; procedure, shortened: as §2
HEK293 [12] = assay: Selectivity ratio of Ki for human cloned dopamine D2L receptor FV3.28,3.29LM mutant to Ki for wild type human cloned dopamine D2L receptor expressed in HEK293 cells; procedure, shortened: as §2
HEK293 [13] = assay: Selectivity ratio of Ki for human cloned dopamine D2L receptor V2.61F/FV3.28,3.29LM mutant to Ki for wild type human cloned dopamine D2L receptor expressed in HEK293 cells; procedure, shortened: as §2
HEK293 [14] = assay: Selectivity ratio of Ki for human cloned dopamine D2L receptor E181V/I183S mutant to Ki for wild type human cloned dopamine D2L receptor expressed in HEK293 cells; procedure, shortened: as §2
HEK293 [15] = assay: Selectivity ratio of Ki for human cloned dopamine D2L receptor H6.55A mutant to Ki for wild type human cloned dopamine D2L receptor expressed in HEK293 cells; procedure, shortened: as §2
HEK293 [16] = assay: Selectivity ratio of Ki for human cloned dopamine D2L receptor H6.55F mutant to Ki for wild type human cloned dopamine D2L receptor expressed in HEK293 cells; procedure, shortened: as §2
HEK293 [17] = assay: Selectivity ratio of Ki for human cloned dopamine D3 receptor L2.64F mutant to Ki for wild type human cloned dopamine D3 receptor expressed in HEK293 cells; procedure, shortened: as §2
HEK293 [18] = assay: Selectivity ratio of Ki for human cloned dopamine D3 receptor FV3.28,3.29LM mutant to Ki for wild type human cloned dopamine D3 receptor expressed in HEK293 cells; procedure, shortened: as §2
HEK293 [19] = assay: Selectivity ratio of Ki for human cloned dopamine D3 receptor V2.61F/FV3.28,3.29LM mutant to Ki for wild type human cloned dopamine D3 receptor expressed in HEK293 cells; procedure, shortened: as §2
HEK293 [20] = assay: Selectivity ratio of Ki for human cloned dopamine D3 receptor V180E/S182I mutant to Ki for wild type human cloned dopamine D3 receptor expressed in HEK293 cells; procedure, shortened: as §2
HEK293 [21] = assay: Selectivity ratio of Ki for human cloned dopamine D3 receptor H6.55A mutant to Ki for wild type human cloned dopamine D3 receptor expressed in HEK293 cells; procedure, shortened: as §2
D(2) dopamine receptor [22] = target: T2, D(2) dopamine receptor (Homo sapiens, UniProt P14416); assay: Displacement of [3H]spiperone from human cloned dopamine D2L receptor expressed in CHO cells
T2 sequence (P14416 whole entry): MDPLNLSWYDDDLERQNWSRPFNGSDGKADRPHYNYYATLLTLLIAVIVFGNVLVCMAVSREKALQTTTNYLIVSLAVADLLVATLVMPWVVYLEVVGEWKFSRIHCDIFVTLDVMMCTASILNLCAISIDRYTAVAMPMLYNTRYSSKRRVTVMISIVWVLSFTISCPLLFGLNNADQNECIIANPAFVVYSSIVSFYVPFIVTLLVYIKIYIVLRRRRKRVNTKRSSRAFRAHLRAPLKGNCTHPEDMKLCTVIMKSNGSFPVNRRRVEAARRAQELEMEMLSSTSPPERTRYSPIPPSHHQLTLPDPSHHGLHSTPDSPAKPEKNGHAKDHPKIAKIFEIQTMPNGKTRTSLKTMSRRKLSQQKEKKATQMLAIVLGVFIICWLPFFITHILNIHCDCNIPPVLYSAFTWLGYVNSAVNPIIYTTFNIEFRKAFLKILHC

D(3) dopamine receptor [23] = target: T3, D(3) dopamine receptor (Homo sapiens, UniProt P35462); assay: Displacement of [3H]spiperone from human cloned dopamine D3 receptor expressed in CHO cells
T3 sequence (P35462 whole entry): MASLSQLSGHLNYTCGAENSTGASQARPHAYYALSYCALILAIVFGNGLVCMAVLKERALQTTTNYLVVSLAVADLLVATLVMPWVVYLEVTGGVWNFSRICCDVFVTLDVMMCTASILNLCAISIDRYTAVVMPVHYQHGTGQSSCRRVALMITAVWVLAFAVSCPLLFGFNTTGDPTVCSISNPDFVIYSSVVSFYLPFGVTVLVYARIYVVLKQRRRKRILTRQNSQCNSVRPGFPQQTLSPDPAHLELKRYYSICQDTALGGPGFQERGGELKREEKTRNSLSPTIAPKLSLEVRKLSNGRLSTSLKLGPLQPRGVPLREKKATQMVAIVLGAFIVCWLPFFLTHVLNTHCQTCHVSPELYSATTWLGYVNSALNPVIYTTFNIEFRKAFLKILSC

D(4) dopamine receptor [24] = target: T1, D(4) dopamine receptor; assay: Displacement of [3H]spiperone from human cloned dopamine D4 receptor expressed in CHO cells
Procedure, shortened: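 Membranes from CHO cells stably expressing human D4 (Bmax 700-1800 fmol/mg). Curves fit by nonlinear regression, sigmoid model giving IC50 and slope; Ki ± SEM from 2-9 experiments in triplicate.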

CHO [25] = assay: Selectivity ratio of Ki for human cloned dopamine D2L receptor to Ki for human cloned dopamine D3 receptor expressed in CHO cells
CHO [26] = assay: Selectivity ratio of Ki for human cloned dopamine D2L receptor to Ki for human cloned dopamine D4 receptor expressed in CHO cells
D(2) dopamine receptor [27] = target: T2, D(2) dopamine receptor; assay: Displacement of [3H]spiperone from wild type human cloned dopamine D2L receptor expressed in HEK293 cells
D(2) dopamine receptor [28] = target: D(2) dopamine receptor (Homo sapiens, UniProt P14416, E181V/I183S); assay: Displacement of [3H]spiperone from human cloned dopamine D2L receptor E181V/I183S mutant expressed in HEK293 cells; procedure, shortened: as §2
Chain of D(2) dopamine receptor (Homo sapiens, UniProt P14416, E181V/I183S) (P14416 whole entry E181V/I183S): as the sequence (P14416 whole entry) above, with E181V, I183S counted along it

D(3) dopamine receptor [29] = target: T3, D(3) dopamine receptor; assay: Displacement of [3H]spiperone from wild type human cloned dopamine D3 receptor expressed in HEK293 cells
D(3) dopamine receptor [30] = target: D(3) dopamine receptor (Homo sapiens, UniProt P35462, D110E); assay: Displacement of [3H]spiperone from human cloned dopamine D3 receptor D3.32E mutant expressed in HEK293 cells
Chain of D(3) dopamine receptor (Homo sapiens, UniProt P35462, D110E) (P35462 as listed by the source D110E): as the sequence (P35462 whole entry) above, with G9S, D110E counted along it

D(3) dopamine receptor [31] = target: D(3) dopamine receptor (Homo sapiens, UniProt P35462, V87F); assay: Displacement of [3H]spiperone from human cloned dopamine D3 receptor V2.61F mutant expressed in HEK293 cells
Chain of D(3) dopamine receptor (Homo sapiens, UniProt P35462, V87F) (P35462 as listed by the source V87F): as the sequence (P35462 whole entry) above, with G9S, V87F counted along it

D(3) dopamine receptor [32] = target: T3, D(3) dopamine receptor; assay: Displacement of [3H]spiperone from human cloned dopamine D3 receptor L2.64F mutant expressed in HEK293 cells
D(3) dopamine receptor [33] = target: T3, D(3) dopamine receptor; assay: Displacement of [3H]spiperone from human cloned dopamine D3 receptor FV3.28,3.29LM mutant expressed in HEK293 cells
D(3) dopamine receptor [34] = target: D(3) dopamine receptor (Homo sapiens, UniProt P35462, F106L/V107M/V87F); assay: Displacement of [3H]spiperone from human cloned dopamine D3 receptor V2.61F/FV3.28,3.29LM mutant expressed in HEK293 cells
Chain of D(3) dopamine receptor (Homo sapiens, UniProt P35462, F106L/V107M/V87F) (P35462 as listed by the source V87F/F106L/V107M): as the sequence (P35462 whole entry) above, with G9S, V87F, F106L, V107M counted along it

D(3) dopamine receptor [35] = target: D(3) dopamine receptor (Homo sapiens, UniProt P35462, S182I/V180E); assay: Displacement of [3H]spiperone from human cloned dopamine D3 receptor V180E/S182I mutant expressed in HEK293 cells
Chain of D(3) dopamine receptor (Homo sapiens, UniProt P35462, S182I/V180E) (P35462 as listed by the source V180E/S182I): as the sequence (P35462 whole entry) above, with G9S, V180E, S182I counted along it

D(3) dopamine receptor [36] = target: D(3) dopamine receptor (Homo sapiens, UniProt P35462, H349A); assay: Displacement of [3H]spiperone from human cloned dopamine D3 receptor H6.55A mutant expressed in HEK293 cells
Chain of D(3) dopamine receptor (Homo sapiens, UniProt P35462, H349A) (P35462 as listed by the source H349A): as the sequence (P35462 whole entry) above, with G9S, H349A counted along it

HEK293 [37] = assay: Selectivity ratio of Ki for human cloned dopamine D3 receptor D3.32E mutant to Ki for wild type human cloned dopamine D3 receptor expressed in HEK293 cells; procedure, shortened: as §2
HEK293 [38] = assay: Selectivity ratio of Ki for human cloned dopamine D3 receptor V2.61F mutant to Ki for wild type human cloned dopamine D3 receptor expressed in HEK293 cells; procedure, shortened: as §2

Compound | Ki [1] [nM] | Ki [2] [nM] | Ki [3] [nM] | Ki [4] [nM] | Ki [5] [nM] | Ki [6] [nM] | Ki [7] [nM] | Ratio Ki (HEK293 [10]) | Ratio Ki (HEK293 [12]) | Ratio Ki (HEK293 [13]) | Ratio Ki (HEK293 [15]) | Ratio Ki (HEK293 [18]) | Ratio Ki (HEK293 [19]) | Ki (D(2) dopamine receptor [22]) [nM] | Ki (D(3) dopamine receptor [23]) [nM] | Ki (D(4) dopamine receptor [24]) [nM] | Ratio Ki (CHO [25]) | Ratio Ki (CHO [26]) | Ki (D(2) dopamine receptor [27]) [nM] | Ki (D(3) dopamine receptor [29]) [nM] | further results
COc1ccccc1N1CCN(CCCCNC(=O)c2cc3ccccn3n2)CC1 | 3500 | 920 | 940 | 220 | 120 | 21 | 340 |  |  |  |  |  |  |  |  |  |  |  |  |  | 
CSc1ccccc1N1CCN(CCCCNC(=O)c2cc3ccccn3n2)CC1 | 1300 | 130 | 120 | 65 |  | 11 | 160 | 3.4 | 1.8 | 0.7 | 0.3 | 36 | 80 | 16 | 0.35 | 65 | 46 | 0.25 | 37 | 160 | Ki (D(4) dopamine receptor [8]): 310 nM; Ratio Ki (HEK293 [9]): 34; Ratio Ki (HEK293 [11]): 3; Ratio Ki (HEK293 [14]): 3.4; Ratio Ki (HEK293 [16]): 4.3; Ratio Ki (HEK293 [17]): 66; Ratio Ki (HEK293 [20]): 1.5; Ratio Ki (HEK293 [21]): 1.3; Ki (D(2) dopamine receptor [28]): 130 nM; Ki (D(3) dopamine receptor [30]): 0.5 nM; Ki (D(3) dopamine receptor [31]): 230 nM; Ki (D(3) dopamine receptor [32]): 58 nM; Ki (D(3) dopamine receptor [33]): 33 nM; Ki (D(3) dopamine receptor [34]): 18 nM; Ki (D(3) dopamine receptor [35]): 40 nM; Ki (D(3) dopamine receptor [36]): 0.76 nM
CSc1ccccc1N1CCN(CCCNC(=O)c2cnn3ccccc23)CC1 | 160 | 100 | 660 | 35 | 20 | 0.1 | 17 | 45 | 16 | 9 | 0.05 | 12 | 0.31 | 1.4 | 18 | 8.8 | 0.08 | 0.16 | 2.2 | 26 | Ki (D(4) dopamine receptor [8]): 26 nM; Ratio Ki (HEK293 [9]): 74; Ratio Ki (HEK293 [11]): 303; Ratio Ki (HEK293 [14]): 12; Ratio Ki (HEK293 [16]): 7.7; Ratio Ki (HEK293 [37]): 25; Ratio Ki (HEK293 [38]): 29; Ratio Ki (HEK293 [17]): 17; Ratio Ki (HEK293 [20]): 0.13; Ratio Ki (HEK293 [21]): 0.5; Ki (D(2) dopamine receptor [28]): 26 nM; Ki (D(3) dopamine receptor [30]): 650 nM; Ki (D(3) dopamine receptor [31]): 740 nM; Ki (D(3) dopamine receptor [32]): 740 nM; Ki (D(3) dopamine receptor [33]): 430 nM; Ki (D(3) dopamine receptor [34]): 320 nM; Ki (D(3) dopamine receptor [35]): 8 nM; Ki (D(3) dopamine receptor [36]): 3.4 nM
Clc1ccc(N2CCN(CCCCCc3cc4ccccn4n3)CC2)cc1 |  | 740 |  | 1100 | 470 | 170 |  | 3.3 | 4.9 | 2.1 | 0.74 | 2.4 | 5.1 | 160 | 370 | 46 | 0.43 | 3.5 | 220 | 220 | Ratio Ki (HEK293 [38]): 8.8; Ki (D(3) dopamine receptor [31]): 1900 nM; Ki (D(3) dopamine receptor [33]): 530 nM; Ki (D(3) dopamine receptor [34]): 1100 nM

— ChEMBL document CHEMBL1158482, “Dopamine D2, D3, and D4 selective phenylpiperazines as molecular probes to explore the origins of subtype specific receptor binding” (J Med Chem, 2009)
